# Results reported in PMC10431048 (CPT: Pharmacometrics & Systems Pharmacology, 2023).
# Several values for one entry are separate records, joined by “and”; a condition that tells them apart may be missing. Equal entries are not always repeated. Entries after “also recorded” stand apart in the source; their conditions may differ. Where two headings read alike, the source gives them in different places.
# Legend:
# Population PK model = format: in vivo, human
# Method in brief: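 Plasma from nine trials (healthy, hepatic-impaired, FSGS; K2EDTA; acetonitrile precipitation; deuterated internal standard) was assayed by LC-MS/MS, 2.00–4000 ng/mL, LLOQ 2 ng/mL; samples below LLOQ were excluded. NONMEM FOCE-I fit: two compartments, lag plus first-order absorption, proportional-plus-additive error, nonlinear Frel above 200 mg, instant CL/F induction after first dose. Covariates: forward p<0.01, backward p<0.001. Bootstrap gave standard errors.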
# [1] = format: in vivo, human; details: for change in steady-state AUC vs base: 800 mg once daily
# Method in brief: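 Simulated steady-state exposure (AUC, Cmax, Cmin) at 800 mg/day from the final model for a typical white male FSGS subject: 800-mg tablet, median ALKP and CrCL, no moderate or strong CYP3A4 inhibitor. Continuous covariates were set one at a time to 5th and 95th percentiles, and categorical covariates to alternative categories. Multivariate effects came from post hoc individual estimates stratified by covariate category.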
# [2] = mass balance study; ref study 021HVOL16005, data on file; cited from earlier work
# CYP3A = details: ref data on file, cited from earlier work
# [3] = cited from earlier work
# [4] = sparsentan 400 titrating to 800 mg/day vs irbesartan, week 36; cited from earlier work
# [5] = mild and moderate hepatic impairment; ref study 021IHFX16009, data on file; cited from earlier work
# [6] = log-domain coefficient, vs capsule
# [7] = log-domain coefficient, vs white
# [8] = ALKP at the 5th and 95th percentile
# [9] = CrCL at the 5th and 95th percentile
# [10] = covariates other than moderate/strong CYP3A4 inhibitors, steady-state 800 mg
smiles,measurement,setting,value
CCCCC1=NC2(CCCC2)C(=O)N1Cc1ccc(-c2ccccc2S(=O)(=O)Nc2noc(C)c2C)c(COCC)c1 [sparsentan],Vc/F (derived),Population PK model; 800 mg dose,69.5 L
same,Vp/F (derived),Population PK model; 800 mg dose,17.0 L
same,CL/F (derived),"Population PK model; 800 mg dose, single dose, reference subject",5.47 L/h
same,Q/F,"Population PK model; 400-mg dose, reference subject",2.03 L/h
same,Vp/F,"Population PK model; 400-mg dose, reference subject",12.1 L
same,Vc/F,"Population PK model; 400-mg dose, reference subject white female, 400-mg capsule",49.3 L
same,effect of co-medications on PK,"Population PK model; acid reducer (including proton pump inhibitors), P-gp inhibitor, or mild CYP3A4 inhibitor",No significant effect
same,Induction change in CL,"Population PK model; additional CL at steady-state (CYP3A auto-induction), 400-mg reference subject",1.23 L/h
same,Ka,Population PK model; capsule (reference),0.740 h⁻¹
same,half-life,"Population PK model; human, plasma, oral, 800 mg",9.6 h
same,Variance Ka,Population PK model; interindividual random effect,0.474
same,Variance Vc,Population PK model; interindividual random effect,0.234
same,Effect on Ka: Crushed tablet,Population PK model; [6],0.080
same,Effect on Ka: Tablet,Population PK model; [6],−0.306
same,Effect on Vc: Asian,Population PK model; [7],0.265
same,Effect on Vc: Black or African American,Population PK model; [7],0.309
same,increase of clearance due to CYP3A auto-induction at steady-state,Population PK model; steady-state vs first dose,32%
same,effect of ALKP on AUC,[1]; [8],< 15%
same,effect of ALKP on Cmax,[1]; [8],< 10%
same,impact of CrCL on AUC,[1]; [9],< 20%
same,impact of CrCL on Cmax,[1]; [9],< 10%
same,steady-state exposures across race,"[1]; FSGS, 800-mg tablet",comparable
same,steady-state exposure by age bracket,"[1]; FSGS, 800-mg tablet, age 8-17, 18-64, >=65 years",increase
same,effect of formulation on steady-state AUC,[1]; capsule and crushed tablet compared to tablet,unaffected; also recorded: no overall change
same,increase in steady-state Cmax by formulation,"[1]; capsule and crushed tablet formulations compared to tablet, 800 mg",less than 10%
same,effect of other covariates on AUC,[1]; [10],less than 20%
same,effect of other covariates on Cmax,[1]; [10],less than 20%
same,impact of sex and race on steady-state AUC,"[1]; female, White, Black, Asian",< 15%
same,impact of sex and race on steady-state Cmax,"[1]; female, White, Black, Asian",< 15%
same,change in steady-state Cmax vs base,[1]; moderate CYP3A4 inhibitor comedication,16.0%
same,change in steady-state AUC vs base,"[1]; moderate CYP3A4 inhibitor comedication, FSGS",31.4% and 31%
same,change in steady-state AUC vs base,"[1]; strong CYP3A4 inhibitor comedication, FSGS",191.3% and 191%
same,urinary excretion,[2],2.18 % of the radioactive dose
same,interaction with CYP3A in vitro,CYP3A; in vitro,competitive inhibitor and inducer
same,metabolism,CYP3A,primarily metabolized by CYP3A
same,reduction in urinary protein to creatinine ratio (UP/C),"[3]; sparsentan 200, 400, or 800 mg/day vs irbesartan 300 mg/day, 8 weeks",higher reduction
same,rates of patients reaching the FSGS partial remission end point (FPRE),[3]; sparsentan vs irbesartan,higher rates
same,"FPRE response, interim results",[4],significantly greater
same,effect of hepatic impairment on sparsentan exposure,[5],not having a large effect
